From ChEMBL document CHEMBL4665798, “Novel Human Urate Transporter 1 Inhibitors as Hypouricemic Drug Candidates with Favorable Druggability” (J Med Chem, 2020) come the findings set out here.

A short description of series [1]: AUC (0 to t) in Sprague-Dawley rat at 10 mg/kg, po by LC-MS analysis. The format is ADME, organism-based. Further details: dose 10 mg/kg. To be noted: in vivo. The method, boiled down: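 Male Sprague-Dawley rats, two groups, dosed iv or orally; compound in PEG 400/normal saline (70/30, V/V). Oral blood from sinus jugularis at 5 min to 24 h, plasma by centrifugation at 2200 g, stored -20 °C. Plasma with internal standard precipitated by methanol, quantified by LC-MS against spiked blank-plasma standard curves. Mean ± SD, n = 5.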

Series [2] has as its target T1, Solute carrier family 2, facilitated glucose transporter member 9 (Homo sapiens, UniProt Q9NRM0).
T1 sequence (Q9NRM0 whole entry): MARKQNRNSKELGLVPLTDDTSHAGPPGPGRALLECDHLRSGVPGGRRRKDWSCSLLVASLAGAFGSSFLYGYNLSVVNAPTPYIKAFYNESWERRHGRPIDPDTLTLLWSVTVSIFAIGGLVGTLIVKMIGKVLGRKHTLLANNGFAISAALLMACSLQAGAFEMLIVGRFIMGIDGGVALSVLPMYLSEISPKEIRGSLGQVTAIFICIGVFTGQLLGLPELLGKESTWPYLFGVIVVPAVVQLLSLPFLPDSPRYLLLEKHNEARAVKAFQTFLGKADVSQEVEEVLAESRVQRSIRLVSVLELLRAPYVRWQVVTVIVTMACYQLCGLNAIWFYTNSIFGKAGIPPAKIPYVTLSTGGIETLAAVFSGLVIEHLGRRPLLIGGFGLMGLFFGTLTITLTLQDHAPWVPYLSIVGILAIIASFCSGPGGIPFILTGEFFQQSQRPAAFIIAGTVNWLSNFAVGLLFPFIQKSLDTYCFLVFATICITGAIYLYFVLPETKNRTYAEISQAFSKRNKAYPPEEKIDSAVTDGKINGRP
As to the kind of experiment: Inhibition of GLUT9 (unknown origin).

Series [3] in a line: Half-life in male Kunming mouse at 500 mg/kg, po by LC-MS/MS analysis. Type of series: ADME, organism-based. The conditions noted are these: in vivo. The essentials: (§1)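 Male Kunming mice given oral compound in PEG 400/normal saline (70/30, V/V). Blood from submandibular or saphenous vein into K2EDTA tubes at 0.25 to 72 h. Plasma spun at 3200g near 4 °C, kept -70 °C, precipitated with acetonitrile plus dexamethasone internal standard. Quantified by LC-MS/MS against spiked blank-plasma standard curves.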

Series [4] in a line: AUC (0 to infinity) in male Kunming mouse at 500 mg/kg, po by LC-MS/MS analysis. To be noted: in vivo. Type of series: ADME, organism-based. Further details: time infinity, route oral, dose 500 mg/kg. The method, boiled down: as §1
Series [5] can be described thus: AUC (0 to t) in male Kunming mouse at 500 mg/kg, po by LC-MS/MS analysis. The format is ADME, organism-based. On the set-up: dose 500 mg/kg. To be noted: in vivo. The essentials:
as §1

Series [6] is described as follows: Half-life in male Kunming mouse at 50 mg/kg, po by LC-MS/MS analysis. The format is ADME, organism-based. The conditions noted are these: in vivo. The method, boiled down:
(§2)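 Male Kunming mice, ten in total, split into five groups; single oral dose in PEG 400/normal saline (70/30, v/v). Blood taken from submandibular or saphenous vein into K2EDTA tubes at 0.25, 0.5, 1, 2, 4, 8, 24, 48, 72 h. Plasma spun at about 4 °C and kept at -70 °C. Acetonitrile precipitation with dexamethasone internal standard, then LC-MS/MS against plasma standard curves.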

Series [7] can be described thus: AUC (0 to t) in male Kunming mouse at 50 mg/kg, po by LC-MS/MS analysis. The conditions noted are these: in vivo. The format is ADME, organism-based. On the set-up: dose 50 mg/kg. The method, boiled down: as §2
The nature of series [8]: Cmax in male Kunming mouse at 2 mg/kg, po by LC-MS/MS analysis. To be noted: in vivo. The format is ADME, organism-based. On the set-up: route oral, dose 2 mg/kg. The essentials: as §2
A short description of series [9]: Half-life in male Kunming mouse at 2 mg/kg, po by LC-MS/MS analysis. To be noted: in vivo. Type of series: ADME, organism-based. The essentials: as §2
Series [10] can be described thus: Tmax in Sprague-Dawley rat at 20 mg/kg, po by LC-MS analysis. To be noted: in vivo. The format is ADME, organism-based.
For series [11], the species on record is Rattus norvegicus. Description: Potency index, ratio of lesinurad to test compound for hypouricemic activity in rat model of xanthine/potassium oxonate-induced acute hyperuricemia assessed as decrease in serum uric acid level. Type of series: functional.

One may read the AUC(0-t) as the area under the concentration-time curve up to a stated or last time point. As a reminder, the IC50 is the concentration needed to halve the response being measured. A word on the half-life: it is the time in which the quantity being followed falls by half. A higher half-life goes with slow loss. In general, AUC(0-inf) refers to total exposure, with the tail of the curve extrapolated. The low end stands for less exposure, the high end for more exposure. A word on the Cmax: it is the peak of the concentration-time curve. As usually defined, the Tmax is the time at which the peak concentration occurs.

Compound `O=C(CSc1nnc(Br)n1-c1ccc(C2CC2)c2ccccc12)NS(=O)(=O)c1ccc(Br)cc1` came in with an AUC(0-t) in [1] of 19.4 µg·h/mL. For the same compound, the IC50 in [2] amounted to 31.7 µM.

On to `CC(Sc1nc2ncccc2n1-c1ccc(C2CC2)c2ccccc12)C(=O)O` (racemic), for which the half-life was 3.9 h in [3], 7.06 h in [6] and 4.24 h in series [9]. The compound also returned an AUC(0-inf) in [4] of 2960 µg·h/mL. Moreover, the results for the AUC(0-t) in series [5] and in [7] were 2960 µg·h/mL and 335 µg·h/mL, respectively. In [8], this compound returned a Cmax of 2080 ng/mL. In addition, the Tmax in [10] turned out to be 2 h. In addition, the Ratio in [11] is recorded as 1.6.
